{"source": "ChEMBL document CHEMBL4219191", "about": "“Discovery of new A- and B-type laxaphycins with synergistic anticancer activity” (Bioorg Med Chem, 2018)", "key": {"HCT-116 [1]": {"tested_on": "HCT-116", "test": "Antiproliferative activity against human HCT116 cells after 48 hrs by MTT assay", "type": "functional, cell-based", "settings": "HCT-116, 48 h", "in_short": "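HCT116 cells grown in DMEM with 10% FBS at 37 °C under 5% CO2. 10,000 cells per well were seeded and treated 24 h later with a concentration series in DMSO (0.5%). After 48 h more, MTT viability was read. Run in triplicate; IC50 by nonlinear regression.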"}, "HCT-116 [2]": {"tested_on": "HCT-116", "test": "Synergistic antiproliferative activity against human HCT116 cells assessed as combination index at 1 uM after 48 hrs in presence of 32 uM laxaphycin A by MTT assay", "type": "functional"}, "HCT-116 [3]": {"tested_on": "HCT-116", "test": "Synergistic antiproliferative activity against human HCT116 cells assessed as combination index at 0.32 uM after 48 hrs in presence of 10 uM laxaphycin A by MTT assay", "type": "functional"}, "HCT-116 [4]": {"tested_on": "HCT-116", "test": "Synergistic antiproliferative activity against human HCT116 cells assessed as combination index at 0.1 uM after 48 hrs in presence of 3.2 uM laxaphycin A by MTT assay", "type": "functional"}, "HCT-116 [5]": {"tested_on": "HCT-116", "test": "Synergistic antiproliferative activity against human HCT116 cells assessed as combination index at 0.032 uM after 48 hrs in presence of 1 uM laxaphycin A by MTT assay", "type": "functional"}, "HCT-116 [6]": {"tested_on": "HCT-116", "test": "Synergistic antiproliferative activity against human HCT116 cells assessed as combination index at 32 uM after 48 hrs in presence of 320 uM laxaphycin A by MTT assay", "type": "functional"}, "HCT-116 [7]": {"tested_on": "HCT-116", "test": "Synergistic antiproliferative activity against human HCT116 cells assessed as combination index at 10 uM after 48 hrs in presence of 100 uM laxaphycin A by MTT assay", "type": "functional"}, "HCT-116 [8]": {"tested_on": "HCT-116", "test": "Synergistic antiproliferative activity against human HCT116 cells assessed as combination index at 3.2 uM after 48 hrs in presence of 32 uM laxaphycin A by MTT assay", "type": "functional"}, "HCT-116 [9]": {"tested_on": "HCT-116", "test": "Synergistic antiproliferative activity against human HCT116 cells assessed as combination index at 1 uM after 48 hrs in presence of 10 uM laxaphycin A by MTT assay", "type": "functional"}, "HCT-116 [10]": {"tested_on": "HCT-116", "test": "Synergistic antiproliferative activity against human HCT116 cells assessed as combination index at 0.32 uM after 48 hrs in presence of 3.2 uM laxaphycin A by MTT assay", "type": "functional"}, "HCT-116 [11]": {"tested_on": "HCT-116", "test": "Synergistic antiproliferative activity against human HCT116 cells assessed as combination index at 0.1 uM after 48 hrs in presence of 1 uM laxaphycin A by MTT assay", "type": "functional"}, "HCT-116 [12]": {"tested_on": "HCT-116", "test": "Synergistic antiproliferative activity against human HCT116 cells assessed as combination index at 10 uM after 48 hrs in presence of 1 uM laxaphycin B4 by MTT assay", "type": "functional"}, "HCT-116 [13]": {"tested_on": "HCT-116", "test": "Synergistic antiproliferative activity against human HCT116 cells assessed as combination index at 32 uM after 48 hrs in presence of 1 uM laxaphycin B4 by MTT assay", "type": "functional"}, "HCT-116 [14]": {"tested_on": "HCT-116", "test": "Synergistic antiproliferative activity against human HCT116 cells assessed as combination index at 10 uM after 48 hrs in presence of 0.32 uM laxaphycin B4 by MTT assay", "type": "functional"}, "HCT-116 [15]": {"tested_on": "HCT-116", "test": "Synergistic antiproliferative activity against human HCT116 cells assessed as combination index at 3.2 uM after 48 hrs in presence of 0.1 uM laxaphycin B4 by MTT assay", "type": "functional"}, "HCT-116 [16]": {"tested_on": "HCT-116", "test": "Synergistic antiproliferative activity against human HCT116 cells assessed as combination index at 1 uM after 48 hrs in presence of 0.032 uM laxaphycin B4 by MTT assay", "type": "functional"}, "HCT-116 [17]": {"tested_on": "HCT-116", "test": "Synergistic antiproliferative activity against human HCT116 cells assessed as combination index at 320 uM after 48 hrs in presence of 32 uM laxaphycin B4 by MTT assay", "type": "functional"}, "HCT-116 [18]": {"tested_on": "HCT-116", "test": "Synergistic antiproliferative activity against human HCT116 cells assessed as combination index at 100 uM after 48 hrs in presence of 10 uM laxaphycin B4 by MTT assay", "type": "functional"}, "HCT-116 [19]": {"tested_on": "HCT-116", "test": "Synergistic antiproliferative activity against human HCT116 cells assessed as combination index at 32 uM after 48 hrs in presence of 3.2 uM laxaphycin B4 by MTT assay", "type": "functional"}, "HCT-116 [20]": {"tested_on": "HCT-116", "test": "Synergistic antiproliferative activity against human HCT116 cells assessed as combination index at 3.2 uM after 48 hrs in presence of 0.32 uM laxaphycin B4 by MTT assay", "type": "functional"}, "HCT-116 [21]": {"tested_on": "HCT-116", "test": "Synergistic antiproliferative activity against human HCT116 cells assessed as combination index at 1 uM after 48 hrs in presence of 0.1 uM laxaphycin B4 by MTT assay", "type": "functional"}}, "note": "pIC50: −log10 of the molar value. Starred links: 1 amine or outer side, 2 acyl side, 3 side chain; linkers in the order of their positions; H or OH if unused. Non-standard residues stand in square brackets, D forms with d. Residues, ends and D or L forms follow the SMILES beside them. dβ3hAhp = CCCCC[C@H](CC(=O)[*:2])N[*:1]; d(aIle) = CC[C@H](C)[C@@H](N)C(=O)O; Hyp = O=C(O)[C@@H]1C[C@@H](O)CN1; X1 = C/C=C(/N[*:1])C(=O)[*:2]; hSer = N[C@@H](CCO)C(=O)O"}
{"smiles": "CCCCCCC[C@@H]1CC(=O)N[C@@H](C(C)C)C(=O)N[C@H]([C@@H](O)C(C)C)C(=O)N[C@@H](CCO)C(=O)N[C@H]([C@@H](O)C(C)C)C(=O)N[C@@H](CCC(N)=O)C(=O)N(C)[C@@H]([C@@H](C)CC)C(=O)N[C@H]([C@@H](O)C(N)=O)C(=O)N[C@@H]([C@@H](C)O)C(=O)N2C[C@H](O)C[C@H]2C(=O)N[C@H](CC(C)C)C(=O)N[C@@H]([C@@H](C)O)C(=O)N1", "values": [{"measurement": "pIC50", "setting": "HCT-116 [1]", "result": 5.77}, {"measurement": "CI", "setting": "HCT-116 [2]", "result": 0.029}, {"measurement": "CI", "setting": "HCT-116 [3]", "result": 0.063}, {"measurement": "CI", "setting": "HCT-116 [4]", "result": 0.121}, {"measurement": "CI", "setting": "HCT-116 [5]", "result": 5.267}, {"measurement": "CI", "setting": "HCT-116 [6]", "result": 0.0002}, {"measurement": "CI", "setting": "HCT-116 [7]", "result": 0.0001}, {"measurement": "CI", "setting": "HCT-116 [8]", "result": 0.0005}, {"measurement": "CI", "setting": "HCT-116 [9]", "result": 0.1157}, {"measurement": "CI", "setting": "HCT-116 [10]", "result": 0.2909}, {"measurement": "CI", "setting": "HCT-116 [11]", "result": 0.2457}]}
{"smiles": "C/C=C1/NC(=O)[C@H](CCO)NC(=O)C[C@@H](CCCCC)NC(=O)CNC(=O)[C@H](CC(C)C)NC(=O)[C@@H]([C@@H](C)CC)NC(=O)[C@H](C(C)C)NC(=O)[C@@H](CC(C)C)NC(=O)[C@@H](Cc2ccccc2)NC(=O)[C@H](CCO)NC(=O)[C@@H]2C[C@@H](O)CN2C1=O", "note": "(cyclo(G[dβ3hAhp][hSer][X1][Hyp][hSer][dF][dL]V[d(aIle)]L))", "values": [{"measurement": "pIC50", "setting": "HCT-116 [1]", "result": 4.54}]}
{"smiles": "C/C=C1/NC(=O)[C@H](CCO)NC(=O)C[C@@H](CCCCC)NC(=O)CNC(=O)[C@H](CC(C)C)NC(=O)[C@@H]([C@@H](C)CC)NC(=O)[C@H]([C@@H](C)CC)NC(=O)[C@@H](CC(C)C)NC(=O)[C@@H](Cc2ccccc2)NC(=O)[C@H](CCO)NC(=O)[C@@H]2C[C@@H](O)CN2C1=O", "note": "[LAXAPHYCIN A] (cyclo(G[dβ3hAhp][hSer][X1][Hyp][hSer][dF][dL]I[d(aIle)]L))", "values": [{"measurement": "CI", "setting": "HCT-116 [12]", "result": 0.1157}, {"measurement": "pIC50", "setting": "HCT-116 [1]", "result": 4.64}, {"measurement": "CI", "setting": "HCT-116 [13]", "result": 0.029}, {"measurement": "CI", "setting": "HCT-116 [14]", "result": 0.063}, {"measurement": "CI", "setting": "HCT-116 [15]", "result": 0.121}, {"measurement": "CI", "setting": "HCT-116 [16]", "result": 5.267}, {"measurement": "CI", "setting": "HCT-116 [17]", "result": 0.0002}, {"measurement": "CI", "setting": "HCT-116 [18]", "result": 0.0001}, {"measurement": "CI", "setting": "HCT-116 [19]", "result": 0.0005}, {"measurement": "CI", "setting": "HCT-116 [20]", "result": 0.2909}, {"measurement": "CI", "setting": "HCT-116 [21]", "result": 0.2457}]}
